Source: PubChem (several laboratories)
SMARCA2 act – increases SMARCA2 function in MMTV reporter cells | MG213 cells, MMTV-luciferase reporter, dexamethasone, overnight | activation, % at 9.1 µM | 1% of 370,000 active | AID 652017; in the data active means activation above about 7.8%
MC4R barr agon – human MC4R agonism via beta-arrestin; U2OS MC4R beta-arrestin complementation, luminescence; percent of melanotan II response, DMSO zero; P32245; activation, % at 8.9 µM; AID 540308; 0.98% of 360,000 active;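 active means activation above a per-plate cutoff, the mean activation of sample wells on that plate plus 3 SD, cut at about 8% in these data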
MPTP block – inhibitors of mitochondrial permeability transition pore. isolated mouse mitochondria, Ca2+ swelling absorbance, 30 min. inhibition, % at 10 µM. 1.4% of 360,000 active. AID 602449;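 active means inhibition of 50% or more, scaled per plate between neutral and stimulator controls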
MC4R antagonist – blocks human MC4R cAMP signaling; P32245; MC4R-expressing cells, MTII-stimulated cAMP, LANCE TR-FRET; inhibition, % at 6.5 µM; 0.48% of 360,000 active;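 active means inhibition above its plate's cutoff, the mean of tested wells on that plate plus 3 SD, cut at about 29% in these data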
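System: U2OS cells stably expressing human melanocortin 4 receptor (MC4R). Reagent: Melanotan II challenge after compound preincubation. Doses: 6.5 µM. Times: 30-min compound, 1-h challenge, 1-h detection, room temperature. Measured by: TR-FRET with Eu-cAMP and labeled anti-cAMP, 671 nm. Replicates: singlicate.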
ATG4B inhibitor – blocks human ATG4B protease cleavage of LC3 substrate; Q9Y4P1; ATG4B cleavage of LC3-PLA2, NBD-HPC fluorescence, 1 h; inhibition, % at 8.33 µM; 0.51% of 340,000 active; AID 504462; in the data active means inhibition above about 40%
Target sequence (Q9Y4P1 whole entry, looked up): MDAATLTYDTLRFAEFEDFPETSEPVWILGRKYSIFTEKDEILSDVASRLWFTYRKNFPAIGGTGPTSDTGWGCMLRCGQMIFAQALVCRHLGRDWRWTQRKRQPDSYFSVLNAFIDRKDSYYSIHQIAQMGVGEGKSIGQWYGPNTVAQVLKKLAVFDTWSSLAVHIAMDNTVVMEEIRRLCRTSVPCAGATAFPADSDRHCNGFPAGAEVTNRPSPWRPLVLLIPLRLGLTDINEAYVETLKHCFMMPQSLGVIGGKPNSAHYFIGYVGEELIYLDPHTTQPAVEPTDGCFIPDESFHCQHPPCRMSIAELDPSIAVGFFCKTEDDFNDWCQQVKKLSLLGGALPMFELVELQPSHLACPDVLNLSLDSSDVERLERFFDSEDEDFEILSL
cAMP nonselect – U2OS forskolin cAMP inhibition counter-screen | inhibition, % at 6.5 µM | 26% of 1,600 active | parental U2OS, LANCE TR-FRET | shares compounds with MC4R antagonist;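 active means mean inhibition over triplicates above the low-control well mean plus 3 SD, set per campaign, cut at about 13% in these data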;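 further: signal is single emission at 671 nm which falls as cellular cAMP rises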
MC4R cAMP antag – human MC4R cAMP antagonism confirmation | 27% of 1,600 active | MC4R-expressing cells, MTII-stimulated cAMP, TR-FRET | inhibition, % at 6.5 µM | shares compounds with MC4R antagonist; in the data active means inhibition above about 29%
Of the large screens only hits and unclear results are named; the others gave an inactive call (follow-up assays come after a bar, where shown). Hits are enriched below; roughly 4.1% of the tested compounds scored in any of these assays.

O=C1COc2ccccc2C(c2nnnn2-c2ccc3ccccc3c2)N1C1CC1 (stereo not given)	none (no result: MC4R barr agon, MPTP block, MC4R antagonist, ATG4B inhibitor)
O=C(c1cc(-c2cccc(O)c2)on1)N1CCCC1	MC4R antagonist 31 | cAMP nonselect inactive | MC4R cAMP antag inactive
CCCCc1c(-c2ccccc2OC)ncn1Cc1cc(F)ccc1F	none (no result: MC4R barr agon, MPTP block, MC4R antagonist, ATG4B inhibitor)
S=c1[nH]nc2ccc3ccccc3n12	none (no result: MC4R barr agon, MC4R antagonist, ATG4B inhibitor)
CCOC(=O)N1CCN(CCC(=O)c2ccc(OC)cc2)CC1	MC4R antagonist 33 | cAMP nonselect inactive | MC4R cAMP antag inactive
COc1ccc(-n2c(SCC(=O)Nc3ccccc3-c3ccccc3)nnc2-c2ccccn2)cc1	none (no result: MC4R barr agon, MPTP block, MC4R antagonist, ATG4B inhibitor)
CN(C)[C@@H]1CCN(c2ccc3c(c2)OCCCN(C2CC2)S3(=O)=O)C1	none (no result: MC4R barr agon, MPTP block, MC4R antagonist, ATG4B inhibitor)
C[C@@H]1CCCN1c1cccc2c1S(=O)(=O)N(C1CC1)CCCO2	none (no result: MC4R barr agon, MPTP block, MC4R antagonist, ATG4B inhibitor)
COc1ccc(/C=C2\CC3(OC(=O)c4cccc(F)c4)CCCN2C3)cc1 (stereo not given)	none (no result: MC4R barr agon, MPTP block, MC4R antagonist, ATG4B inhibitor)
CC(C)C[C@H](NC(=O)OC(C)(C)C)C(=O)N/N=C/c1ccc2nccnc2c1	none
O=S(=O)(/C(=C\c1ccc(C(F)(F)F)cc1)c1nc2ccccc2[nH]1)c1ccccc1	MC4R antagonist 32.5 (no result: SMARCA2 act) | cAMP nonselect inactive | MC4R cAMP antag 34.9
CCC(Sc1nc2n[nH]c(C)c2c(=N)n1-c1ccc(C)c(Cl)c1)C(=O)N1CCOCC1 (stereo not given)	MC4R antagonist 29.4 (no result: SMARCA2 act) | cAMP nonselect inactive | MC4R cAMP antag 34.6
N#Cc1ccc(/C=C/C(=O)c2ccco2)cc1	MC4R antagonist 30.8 | cAMP nonselect inactive | MC4R cAMP antag inactive
CCS(=O)(=O)c1ncc(Cl)c(C(=O)Nc2ccc(S(=O)(=O)N(C)c3ccccc3)cc2)n1	MC4R antagonist 51.9 | cAMP nonselect inactive | MC4R cAMP antag 35.7
CC(=O)c1ccc(S(=O)(=O)N2CCN(C(=O)CSc3ccc(C)c(C)c3)CC2)cc1	MC4R antagonist 35 | cAMP nonselect inactive | MC4R cAMP antag inactive
CCCCOc1c(Br)cc(/C=C2\N=C(C)OC2=O)cc1OCC	MC4R antagonist 33.3 | cAMP nonselect inactive | MC4R cAMP antag inactive
C#CCNC(=O)C[C@@H]1C(=O)N(Cc2ccc(OC)cc2)/C2=C/CCCCC[C@@]21C(=O)OCC	none (no result: MC4R barr agon, MPTP block, MC4R antagonist, ATG4B inhibitor)
COc1ccc(Oc2c(Cl)cnn(-c3ccc(C)cc3)c2=O)cc1	MC4R antagonist 59.5 | cAMP nonselect 36.4 | MC4R cAMP antag 82.5
Cn1ccsc1=NC(=O)c1ccc(S(C)(=O)=O)c([N+](=O)[O-])c1	MC4R antagonist 33 | cAMP nonselect inactive | MC4R cAMP antag 31
O=C(Nc1ccccc1Br)c1c(F)cccc1Cl	none
COCc1cc(N2CCN(C(=O)OC(C)(C)C)C[C@@H]2C)ccc1N1CC[C@@H](O)C1	none (no result: MC4R barr agon, MPTP block, MC4R antagonist, ATG4B inhibitor)
COc1ccc(Oc2c(Cl)cnn(-c3ccc(Cl)c(Cl)c3)c2=O)cc1	none
Clc1ccc(-c2nnc(-c3ccco3)nc2N2CCCCC2)cc1	MC4R antagonist 29 | cAMP nonselect inactive | MC4R cAMP antag inactive
Cc1ccc(C=NNc2nc3c([nH]2)c(=O)n(C)c(=O)n3C)cc1	MC4R antagonist 43.1 | cAMP nonselect inactive | MC4R cAMP antag inactive
CCOc1ccc(OCC)c(NC(=O)CN(c2ccc(OC)cc2)S(=O)(=O)c2c(C)noc2C)c1	none
COc1ccc(-c2csc(NC(=O)c3ccc(N4C(=O)CCC4=O)cc3)n2)cc1	MC4R antagonist 50 | cAMP nonselect 25 | MC4R cAMP antag 42
Cc1ccccc1C(=O)NC(=S)NCC1CCCO1 (stereo not given)	none
CCCCCCn1c(-c2ccc(Cl)cc2Cl)csc1=Nc1ccccc1	none (no result: MC4R barr agon, MPTP block, MC4R antagonist, ATG4B inhibitor)
ClCC1NCC(c2ccccc2Cl)c2c1[nH]c1ccccc21 (stereo not given)	MC4R antagonist 36.5 | cAMP nonselect inactive | MC4R cAMP antag inactive
